Source: ChEMBL document CHEMBL2311452 (J Med Chem, 2013)
pIC50: −log10 of the molar value.

Tests used:
[1] = target: T1, Neuraminidase (Influenza A virus, UniProt B4URF0); test: Inhibition of influenza A virus (A/Guangdong/376/2001(H1N1)) neuraminidase infected in chick embryo using MUNANA as substrate after 1 hr by spectrophotometric analysis
[2] = target: T1, Neuraminidase; test: Inhibition of Influenza A virus (A/Sydney/5/1997(H3N2)) neuraminidase infected in chick embryo using MUNANA as substrate after 1 hr by spectrophotometric analysis
[3] = target: T1, Neuraminidase; test: Inhibition of Influenza A virus (A/Indonesia/5/2005(H5N1)) neuraminidase infected in chick embryo using MUNANA as substrate after 1 hr by spectrophotometric analysis
[4] = Volume of distribution at steady state in Sprague-Dawley rat at 10 mg/kg, iv; format: ADME, organism-based; set-up: dose 10 mg/kg, route intravenous; conditions: in vivo, read-out: Vdss
[5] = Clearance in Sprague-Dawley rat at 10 mg/kg, iv; format: ADME, organism-based; set-up: dose 10 mg/kg, route intravenous; conditions: in vivo
[6] = Cmax in Sprague-Dawley rat at 10 mg/kg, po; format: ADME, organism-based; set-up: dose 10 mg/kg, route oral; conditions: in vivo
Summary of the method: (§1)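 Single 10 mg/kg oral dose given to male Sprague-Dawley rats (~250 g), three per group. Blood was sampled via the retrobulbar vein at 0, 5, 15 and 30 min and at 1, 2, 5, 8 and 24 h. Plasma concentrations were measured by LC/MS/MS, and parameters came from noncompartmental analysis of mean plasma concentrations.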

[7] = Tmax in Sprague-Dawley rat at 10 mg/kg, po; format: ADME, organism-based; set-up: dose 10 mg/kg, route oral; conditions: in vivo; summary of the method: as §1
[8] = Terminal half life in Sprague-Dawley rat at 10 mg/kg, iv; format: ADME, organism-based; set-up: dose 10 mg/kg, route intravenous; conditions: in vivo, read-out: beta t1/2 (converted)
[9] = Mean residence time in Sprague-Dawley rat at 10 mg/kg, po; format: ADME, organism-based; set-up: dose 10 mg/kg, route oral; conditions: in vivo; summary of the method: as §1
[10] = AUC (0 to 8 hrs) in Sprague-Dawley rat at 10 mg/kg, po; format: ADME, organism-based; set-up: time < 8 hr, dose 10 mg/kg, route oral; conditions: plasma
Summary of the method: (§2)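 Male Sprague-Dawley rats (~250 g), three per group. One group received 10 mg/kg orally and the other 2 mg/kg intravenously. Blood was drawn from the retrobulbar vein at 0, 5, 15 and 30 min and at 1, 2, 5, 8 and 24 h. Plasma levels were measured by LC/MS/MS, and parameters were calculated by noncompartmental analysis of mean plasma concentrations.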

[11] = Terminal half life in Sprague-Dawley rat at 2 mg/kg, iv; format: ADME, organism-based; set-up: dose 2 mg/kg, route intravenous; conditions: in vivo, read-out: beta t1/2 (converted)
Summary of the method: (§3)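 Male Sprague-Dawley rats (~250 g), three per group, given a single 2 mg/kg intravenous dose. Blood samples were drawn via the retrobulbar vein at 0, 5, 15 and 30 min and at 1, 2, 5, 8 and 24 h. Plasma levels were quantified by LC/MS/MS, and parameters were derived by noncompartmental analysis of mean plasma concentrations.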

[12] = Cmax in Sprague-Dawley rat at 2 mg/kg, iv; format: ADME, organism-based; set-up: dose 2 mg/kg, route intravenous; conditions: in vivo; summary of the method: as §3
[13] = AUC (0 to 8 hrs) in Sprague-Dawley rat at 2 mg/kg, iv; format: ADME, organism-based; set-up: time < 8 hr, dose 2 mg/kg, route intravenous; conditions: plasma; summary of the method: as §2
[14] = Clearance in Sprague-Dawley rat at 2 mg/kg, iv; format: ADME, organism-based; set-up: dose 2 mg/kg, route intravenous; conditions: in vivo; summary of the method: as §3
[15] = Terminal half life in Sprague-Dawley rat at 10 mg/kg, po; format: ADME, organism-based; set-up: dose 10 mg/kg, route oral; conditions: in vivo, read-out: beta t1/2 (converted)
Summary of the method: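 Single 10 mg/kg oral dose given to male Sprague-Dawley rats (~250 g), three per group. Plasma concentrations were measured by LC/MS/MS, and parameters came from noncompartmental analysis of mean plasma concentrations.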

[16] = Volume of distribution at steady state in Sprague-Dawley rat at 2 mg/kg, iv; format: ADME, organism-based; set-up: dose 2 mg/kg, route intravenous; conditions: in vivo, read-out: Vdss; summary of the method: as §3
[17] = Oral bioavailability in Sprague-Dawley rat at 10 mg/kg; format: ADME, organism-based; conditions: in vivo; summary of the method: as §1
[18] = Mean residence time in Sprague-Dawley rat at 2 mg/kg, iv; format: ADME, organism-based; set-up: dose 2 mg/kg, route intravenous; conditions: in vivo; summary of the method: as §3
[19] = target: Neuraminidase (Influenza A virus) (UniProt B4URF0); test: Inhibition of influenza A virus (A/Guangdong/376/2001(H1N1)) neuraminidase infected in chick embryo using MUNANA as substrate at 1 uM after 1 hr by spectrophotometric analysis
Sequence of Neuraminidase (Influenza A virus) (B4URF0 as listed by the source): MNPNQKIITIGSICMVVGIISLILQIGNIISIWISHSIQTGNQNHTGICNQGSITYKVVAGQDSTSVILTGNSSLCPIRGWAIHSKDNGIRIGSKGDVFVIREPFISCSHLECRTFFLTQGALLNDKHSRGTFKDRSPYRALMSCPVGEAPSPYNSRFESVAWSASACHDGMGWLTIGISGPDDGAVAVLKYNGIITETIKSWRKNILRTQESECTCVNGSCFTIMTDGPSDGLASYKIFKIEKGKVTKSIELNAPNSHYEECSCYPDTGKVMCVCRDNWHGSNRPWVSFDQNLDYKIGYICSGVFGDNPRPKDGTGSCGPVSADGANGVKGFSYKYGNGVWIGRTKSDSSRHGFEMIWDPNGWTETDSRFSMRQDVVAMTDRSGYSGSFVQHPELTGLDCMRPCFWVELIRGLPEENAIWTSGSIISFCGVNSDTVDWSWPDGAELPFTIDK

[20] = target: T1, Neuraminidase; test: Inhibition of Influenza A virus Mississippi/1/85(H3N2) neuraminidase
[21] = target: T1, Neuraminidase; test: Inhibition of Influenza A virus H5N1 neuraminidase
[22] = target: T1, Neuraminidase; test: Inhibition of Influenza A virus […]/78(H1N1) neuraminidase

T1 sequence (B4URF0 whole entry): as the sequence (B4URF0 as listed by the source) above

| SMILES | pIC50 [1] | pIC50 [2] | pIC50 [3] | also measured |
| --- | --- | --- | --- | --- |
| CC(=O)N[C@H]1[C@H]([C@H](O)[C@H](O)CO)OC(C(=O)N2CCC(C(=O)O)CC2)=C[C@@H]1N | 5.20 | 5.23 | 5.24 |  |
| CC(=O)N[C@H]1[C@H]([C@H](O)[C@H](O)CO)OC(C(=O)N[C@@H](CC(C)C)C(=O)O)=C[C@@H]1N | 3.80 | 3.19 | 3.17 |  |
| CC(=O)N[C@H]1[C@H]([C@H](O)[C@H](O)CO)OC(C(=O)N2CCC[C@@H](C(=O)O)C2)=C[C@@H]1N | 3.99 | 3.83 | 3.79 |  |
| CC(=O)N[C@H]1[C@H]([C@H](O)[C@H](O)CO)OC(C(=O)O)=C[C@@H]1N=C(N)N [ZANAMIVIR] |  |  |  | Vd [4]: 0.8 L/kg; clearance [5]: 31.7 mL/min/kg; Cmax [6]: 60 ng/mL; Tmax [7]: 1.2 h; half-life [8]: 1.1 h |
| CC(=O)N[C@H]1[C@H]([C@H](O)[C@H](O)CO)OC(C(=O)N[C@@H](CC(C)C)C(=O)O)=C[C@@H]1O | < 3.00 | 3.04 | < 3.00 |  |
| CC(=O)N[C@H]1[C@H]([C@H](O)[C@H](O)CO)OC(C(=O)NCc2ccccc2)=C[C@@H]1O | 3.85 | 3.15 | 3.08 |  |
| CC(=O)N[C@H]1[C@H]([C@H](O)[C@H](O)CO)OC(C(=O)NCc2cccc(F)c2)=C[C@@H]1NC(=N)N | 7.05 | 7.89 | 9.00 | MRT [9]: 6.29 h; AUC(0-t) at 8 h [10]: 378 ng·h/mL; half-life [11]: 0.69 h; Cmax [6]: 260 nM; Cmax [12]: 8800 ng/mL; Tmax [7]: 1 h; AUC(0-t) at 8 h [13]: 5380 ng·h/mL; clearance [14]: 5.83 mL/min/kg; half-life [15]: 2.96 h; Vd [16]: 0.23 L/kg; bioavailability [17]: 1.41%; MRT [18]: 0.65 h |
| CC(=O)N[C@H]1[C@H]([C@H](O)[C@H](O)CO)OC(C(=O)N[C@H](C(=O)O)C(C)C)=C[C@@H]1O | < 3.00 | 3.16 | 3.10 |  |
| CC(=O)N[C@H]1[C@H]([C@H](O)[C@H](O)CO)OC(C(=O)N[C@H](C(=O)O)C(C)C)=C[C@@H]1N | 5.65 | 5.29 | 5.37 |  |
| CC(=O)N[C@H]1[C@H]([C@H](O)[C@H](O)CO)OC(C(=O)NCc2ccc(C)cc2)=C[C@@H]1NC(=N)N | 6.59 | 6.07 | 6.55 |  |
| CC(=O)N[C@H]1[C@H]([C@H](O)[C@H](O)CO)OC(C(=O)NCc2ccc(F)cc2)=C[C@@H]1NC(=N)N |  |  |  | inhibition [19]: 54.8% |
| CCOC(=O)C1=C[C@@H](OC(CC)CC)[C@H](NC(C)=O)[C@@H](N)C1.O=P(O)(O)O [OSELTAMIVIR PHOSPHATE] |  |  |  | Vd [4]: 1.3 L/kg; clearance [5]: 25 mL/min/kg; Cmax [6]: 30 ng/mL; Tmax [7]: 4 h; half-life [15]: 10.6 h; half-life [8]: 1.6 h; bioavailability [17]: 4.3% |
| CC(=O)N[C@H]1[C@H]([C@H](O)[C@H](O)CO)OC(C(=O)N[C@@H](C)C(=O)O)=C[C@@H]1NC(=N)N | 7.00 | 6.39 | 7.20 |  |
| CC[C@H](C)[C@H](NC(=O)C1=C[C@H](O)[C@@H](NC(C)=O)[C@H]([C@H](O)[C@H](O)CO)O1)C(=O)O | < 3.00 | 3.10 | 3.03 |  |
| CC(=O)N[C@H]1[C@H]([C@H](O)[C@H](O)CO)OC(C(=O)O)=C[C@@H]1O [NEU5AC2EN] |  |  |  | pIC50 [20]: 4.28; pIC50 [21]: 7.92; pIC50 [22]: 3.62 |
| CC(=O)N[C@H]1[C@H]([C@H](O)[C@H](O)CO)OC(C(=O)N[C@H](C(=O)O)C(C)C)=C[C@@H]1NC(=N)N | 5.67 | 6.97 | 5.38 |  |
| CC(=O)N[C@H]1[C@H]([C@H](O)[C@H](O)CO)OC(C(=O)NCc2ccccc2F)=C[C@@H]1NC(=N)N | 6.62 | 6.05 | 6.59 |  |
| CC(=O)N[C@H]1[C@H]([C@H](O)[C@H](O)CO)OC(C(=O)NCCC(=O)O)=C[C@@H]1NC(=N)N | 6.44 | 6.30 | 7.15 |  |
| CC(=O)N[C@H]1[C@H]([C@H](O)[C@H](O)CO)OC(C(=O)N[C@@H](CCC(=O)O)C(=O)O)=C[C@@H]1NC(=N)N | 6.35 | 6.09 | 6.80 |  |
| CC(=O)N[C@H]1[C@H]([C@H](O)[C@H](O)CO)OC(C(=O)N[C@H](C(=O)O)c2ccccc2)=C[C@@H]1O | 4.22 | 4.22 | 4.13 |  |
| CC(=O)N[C@H]1[C@H]([C@H](O)[C@H](O)CO)OC(C(=O)N[C@@H](CC(C)C)C(=O)O)=C[C@@H]1NC(=N)N | 5.29 | 4.65 | 5.45 |  |
| CC(=O)N[C@H]1[C@H]([C@H](O)[C@H](O)CO)OC(C(=O)NCC(=O)O)=C[C@@H]1N | 4.86 | 4.78 | 5.06 |  |
| COc1ccc(CNC(=O)C2=C[C@H](O)[C@@H](NC(C)=O)[C@H]([C@H](O)[C@H](O)CO)O2)cc1 | < 3.00 | 3.07 | < 3.00 |  |
| CC(=O)N[C@H]1[C@H]([C@H](O)[C@H](O)CO)OC(C(=O)N2CCOCC2)=C[C@@H]1O | 4.00 | 4.28 | 4.18 |  |
| CC(=O)N[C@H]1[C@H]([C@H](O)[C@H](O)CO)OC(C(=O)NCc2cccc(Cl)c2)=C[C@@H]1NC(=N)N |  |  |  | inhibition [19]: 51% |
